Source: PubChem (several laboratories)
MT1-MMP act inh = blockers of MT1-MMP proenzyme processing, primary screen, HT1080 RFP-PRO-GFP cells, GFP/RFP fluorescence; GFP/RFP ratio fluorescence, overnight; percent of plate control window, DMSO zero; GFP/RFP ratio change, % at 20 µM; Matrix metalloproteinase-14 (Homo sapiens), P50281; actives 0.061% (n = 360,000); AID 651647, 2012;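 active = GFP/RFP ratio change of at least 30% with cell ATP level not reduced by more than half and red fluorescence within 50% of control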
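Material: RFP-PRO-GFP reporter HT1080 cells. Dosing: single-point 20 µM compound, 1% DMSO. Controls: DMSO and RFP-L50D-GFP cell wells. Timing: cells overnight before dosing, compound overnight, 37 °C, 5% CO2. Measure: GFP/RFP fluorescence ratio.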
NR3A LBD binder = binders of NR3A ligand-binding domain, primary screen, biophysical, differential scanning fluorimetry, uHTS. NR3A LBD differential scanning fluorimetry, Tm shift; 0% = protein alone, 100% = glycine-bound protein. AID 1259313, 2017. Glutamate receptor ionotropic, NMDA 3A (GRIN3A) ligand-binding domain. actives 2.5% (n = 340,000). Tm shift relative to glycine control, % at 25 µM;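 active = melting temperature shift of at least 10% of the positive control shift, at one fixed dose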
MPTP block = mitochondrial permeability transition pore inhibitors, primary screen, biochemical, isolated mouse mitochondria, absorbance; Ca2+ swelling absorbance, 30 min; inhibition, % at 10 µM; actives 1.4% (n = 360,000); AID 602449, 2012;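 active = inhibition of 50% or more, scaled per plate between neutral and stimulator controls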;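 note: 0% = DMSO wells given calcium and 100% = 1 mM EGTA wells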
SKN-1 inh = suppressors of acrylamide-induced Pgst-4::GFP reporter in worms, primary screen, SKN-1 inhibitor project, whole organism, uHTS, GFP/RFP fluorescence ratio, strain VP596; C. elegans VP596 Pgst-4::GFP/RFP ratio, 24 h; inhibition, % at 21.8 µM; actives 0.49% (n = 360,000);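 active = interference check ratio from 0.5 to 1.5 plus GFP to RFP signal ratio inhibition reaching or exceeding a fixed threshold, cut at about 30% in these data, passing the limit was not always enough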
ADAM10 inh = human ADAM10 inhibitors, primary screen, biochemical, QFRET, HTS | Disintegrin and metalloproteinase domain-containing protein 10 (Homo sapiens), O14672 | recombinant ADAM10, EDANS/DABCYL FRET peptide cleavage, 3 h | inhibition, % at 7 µM | actives 0.62% (n = 370,000) | AID 720582, 2013;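 active = inhibition above a per-campaign cutoff equal to the mean of compounds falling between control-based bounds plus 3 SD, cut at about 20% in these data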;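 note: 0% = DMSO wells while the 100% control is not disclosed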
Target sequence (O14672 214-748 limits assumed): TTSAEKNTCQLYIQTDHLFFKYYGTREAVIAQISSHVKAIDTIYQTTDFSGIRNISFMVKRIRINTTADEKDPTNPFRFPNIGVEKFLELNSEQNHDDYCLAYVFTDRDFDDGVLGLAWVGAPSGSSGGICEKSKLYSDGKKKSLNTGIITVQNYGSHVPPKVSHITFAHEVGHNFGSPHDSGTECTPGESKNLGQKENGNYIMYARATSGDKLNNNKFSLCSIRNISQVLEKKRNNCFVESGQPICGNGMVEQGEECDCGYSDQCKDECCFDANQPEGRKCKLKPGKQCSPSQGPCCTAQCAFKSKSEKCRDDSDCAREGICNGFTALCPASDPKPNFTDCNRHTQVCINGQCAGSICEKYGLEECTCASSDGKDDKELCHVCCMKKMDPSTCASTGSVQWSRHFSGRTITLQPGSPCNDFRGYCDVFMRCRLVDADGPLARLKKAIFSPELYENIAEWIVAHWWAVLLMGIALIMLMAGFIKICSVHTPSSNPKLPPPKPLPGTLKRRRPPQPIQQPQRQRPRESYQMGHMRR
ADAM17 inh = ADAM17 inhibitors, primary screen, biochemical, QFRET. recombinant ADAM17, EDANS/DABCYL FRET peptide cleavage. inhibition, % at 6.95 µM. actives 0.83% (n = 370,000). AID 720648, 2013;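 active = inhibition above the mean of compounds lying between control limits plus 3 SD, set per campaign, cut at about 8.5% in these data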;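 note: 0% = DMSO-only wells as the low control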
* hit, by the source's call. Sampled rows, rich in hits. Any-hit rate of the full collection: about 4.7%.

Results for O=C(N/N=C\C=C\c1ccc2c(c1)OCO2)c1cccnc1 ?
MT1-MMP act inh: -2; NR3A LBD binder: 0; MPTP block: -1; SKN-1 inh: 6; ADAM10 inh: -35; ADAM17 inh: -7

How did O=C(Nc1cccnc1)c1ccc(N2CCOCC2)c([N+](=O)[O-])c1 do in these assays?
MT1-MMP act inh: 0; NR3A LBD binder: 1; MPTP block: 0; SKN-1 inh: 6; ADAM10 inh: 11; ADAM17 inh: 2

Results for O=C(N/N=C/c1cn(-c2cccs2)nc1-c1ccccc1)c1ccccc1Br ?
MT1-MMP act inh: 3; NR3A LBD binder: 11*; MPTP block: 2; SKN-1 inh: 12; ADAM10 inh: 11; ADAM17 inh: 5

Results for CCc1ccccc1NC(=O)Nc1ccc2c(c1)OCO2 ?
MT1-MMP act inh: 2; NR3A LBD binder: 0; MPTP block: 5; SKN-1 inh: -7; ADAM10 inh: 1; ADAM17 inh: 0

What do the screens show for `O=C(NC(Cc1c[nH]c2ccccc12)C(=O)N/N=C/c1ccc(Cl)cc1)c1cccs1` (centres undefined)?
MT1-MMP act inh: 2; NR3A LBD binder: 20*; MPTP block: 0; SKN-1 inh: 0; ADAM10 inh: 16; ADAM17 inh: 8

Results for O=C(N/N=C/c1cccc(C(F)(F)F)c1)c1cc2c(s1)-c1ccccc1CC2 ?
MT1-MMP act inh: 11; NR3A LBD binder: 14*; MPTP block: 3; SKN-1 inh: 6; ADAM10 inh: -24; ADAM17 inh: -10

Results for COC(=O)CC1(c2cccc3ccccc23)C(=O)c2ccccc2C1=O ?
MT1-MMP act inh: 3; NR3A LBD binder: 1; MPTP block: 0; SKN-1 inh: -4; ADAM10 inh: 8; ADAM17 inh: 4

Results for COc1ccc(C2CC(=O)c3c(C)nc(N4CCN(c5ccccc5)CC4)nc3C2)cc1 (centres undefined) ?
MT1-MMP act inh: -2; NR3A LBD binder: 727*; MPTP block: 3; SKN-1 inh: 7; ADAM10 inh: 0; ADAM17 inh: -3

How did O=C(/C=C1\SC(=O)N(CC(=O)Nc2ccc(F)cc2)C1=O)Nc1ccc(Cl)cc1 do in these assays?
MT1-MMP act inh: 7; NR3A LBD binder: 27*; MPTP block: -1; SKN-1 inh: -6; ADAM10 inh: 4; ADAM17 inh: 3

How did Cc1ccc(-c2ccnc(=S)[nH]2)cc1 do in these assays?
MT1-MMP act inh: 6; NR3A LBD binder: 10*; MPTP block: 1; SKN-1 inh: 1; ADAM10 inh: 0; ADAM17 inh: 0

What do the screens show for `NC(=O)N/N=C\c1cc(Br)ccc1O`?
MT1-MMP act inh: 4; NR3A LBD binder: -5; MPTP block: -4; SKN-1 inh: -6; ADAM10 inh: -188; ADAM17 inh: -55

Results for CCOC(=O)C1(CCOc2ccccc2)CCN(Cc2ccncc2)CC1 ?
MT1-MMP act inh: -7; NR3A LBD binder: -2; MPTP block: -2; SKN-1 inh: 0; ADAM10 inh: -6; ADAM17 inh: -3

Results for CC1CC1C(=O)OCC(=O)Nc1cccc(Br)c1 (centres undefined) ?
MT1-MMP act inh: 5; NR3A LBD binder: 2; MPTP block: 0; SKN-1 inh: 18; ADAM10 inh: -6; ADAM17 inh: 0

Results for Cc1cccc(NC(=O)Cn2c(/C=C/c3ccccc3)nc3ccccc32)c1 ?
MT1-MMP act inh: -2; NR3A LBD binder: 3; MPTP block: 28; SKN-1 inh: -6; ADAM10 inh: inactive; ADAM17 inh: -141

Results for O=C1CC(SC2=NCCS2)C(=O)N1c1ccc(Cl)cc1 (centres undefined) ?
MT1-MMP act inh: 3; NR3A LBD binder: 24*; MPTP block: -1; SKN-1 inh: 2; ADAM10 inh: -1; ADAM17 inh: -3

How did Cn1c(=O)[nH]c(=O)c2c1nc(SCCN1CCCCC1)n2Cc1ccccc1 do in these assays?
MT1-MMP act inh: 1; NR3A LBD binder: 12*; MPTP block: -2; SKN-1 inh: 5; ADAM10 inh: 0; ADAM17 inh: 1

How did O=C(NCc1ccccc1)[C@@H]1CCCN1C(=O)[C@H]1CCCN1C(=O)c1cccc(F)c1 do in these assays?
ADAM10 inh: -2; ADAM17 inh: -2

How did Nc1nc2nonc2nc1N1CCCCC1 do in these assays?
MT1-MMP act inh: -3; NR3A LBD binder: 15*; MPTP block: 0; SKN-1 inh: 0; ADAM10 inh: 9; ADAM17 inh: 0

What do the screens show for `N#Cc1c(-c2cccc([N+](=O)[O-])c2)nc2n(c1=O)CCS2`?
MT1-MMP act inh: 0; NR3A LBD binder: -2; MPTP block: -1; SKN-1 inh: -4; ADAM10 inh: -2; ADAM17 inh: 2

Results for Cc1cc(NC(=O)CCNS(=O)(=O)c2cc(Br)cnc2N)ccc1Br ?
MT1-MMP act inh: 3; NR3A LBD binder: 21*; MPTP block: 10; SKN-1 inh: 11; ADAM10 inh: 3; ADAM17 inh: 3

How did COC(=O)c1cc2ccccc2c(-c2c(O)ccc3ccccc23)c1O do in these assays?
MT1-MMP act inh: -7; NR3A LBD binder: 12*; MPTP block: 2; SKN-1 inh: -4; ADAM10 inh: 16; ADAM17 inh: 4

Results for CCCC(=O)Nc1c(C)n[nH]c1C ?
MT1-MMP act inh: 0; NR3A LBD binder: 1; MPTP block: 0; SKN-1 inh: -4; ADAM10 inh: -10; ADAM17 inh: -2

What do the screens show for `COc1cccc(-c2cnc(C(O)c3cc(F)cc(Cl)c3)[nH]2)c1` (centres undefined)?
MT1-MMP act inh: 8; MPTP block: 4; SKN-1 inh: -2; ADAM10 inh: -3; ADAM17 inh: -1

What do the screens show for `Cc1nn(CC(=O)Nc2cc(S(=O)(=O)N(C)C)ccc2Cl)c(C)c1[N+](=O)[O-]`?
MT1-MMP act inh: 3; NR3A LBD binder: -1; MPTP block: 1; SKN-1 inh: -5; ADAM10 inh: 1; ADAM17 inh: -1

How did COc1ccc(/C=N/NC(=O)c2ccc(COc3ccccc3Cl)o2)cc1 do in these assays?
MT1-MMP act inh: 1; NR3A LBD binder: -4; MPTP block: 2; SKN-1 inh: 38*; ADAM10 inh: -23; ADAM17 inh: -11
